High-throughput results (PubChem BioAssay)
CHRM4 PAM: positive allosteric modulators of human muscarinic M4 receptor; 360,000 tested, 0.4% active; CHO-K1 hM4/Gqi5, Fluo-8 calcium fluorescence, ACh EC20; 0% = ACh EC20, 100% = maximal ACh; P08173; activation, % at 3 µM;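 active means activation above its plate's cutoff, the mean activation of sample wells plus 3 SD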
CHRM4 agonist: agonists of human muscarinic M4 receptor (CHRM4). 360,000 tested, 0.14% active. activation, % at 3 µM. P08173. CHO-K1 hM4/Gqi5, Fluo-8 calcium fluorescence; vehicle 0%, full acetylcholine response 100%. AID 624127;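 active means activation above the run mean over all test wells plus 3 SD, cut at about 32% in these data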;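 further: peak over basal fluorescence ratio per well then scaled between controls; 0% = DMSO wells and 100% = acetylcholine at EC100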
CHRM5 antagonist: antagonists of human muscarinic M5 receptor (CHRM5); CHO-hM5 cells, Fluo-8 calcium fluorescence, ACh EC80; inhibition, % at 3 µM; 360,000 tested, 0.59% active; AID 624040;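 active means inhibition above a per-plate cutoff, the mean of that plate's test compounds plus 3 SD, cut at about 27% in these data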;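 further: 0% = acetylcholine EC80 with DMSO and 100% = DMSO without agonist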
Target sequence (P08912 whole entry, looked up): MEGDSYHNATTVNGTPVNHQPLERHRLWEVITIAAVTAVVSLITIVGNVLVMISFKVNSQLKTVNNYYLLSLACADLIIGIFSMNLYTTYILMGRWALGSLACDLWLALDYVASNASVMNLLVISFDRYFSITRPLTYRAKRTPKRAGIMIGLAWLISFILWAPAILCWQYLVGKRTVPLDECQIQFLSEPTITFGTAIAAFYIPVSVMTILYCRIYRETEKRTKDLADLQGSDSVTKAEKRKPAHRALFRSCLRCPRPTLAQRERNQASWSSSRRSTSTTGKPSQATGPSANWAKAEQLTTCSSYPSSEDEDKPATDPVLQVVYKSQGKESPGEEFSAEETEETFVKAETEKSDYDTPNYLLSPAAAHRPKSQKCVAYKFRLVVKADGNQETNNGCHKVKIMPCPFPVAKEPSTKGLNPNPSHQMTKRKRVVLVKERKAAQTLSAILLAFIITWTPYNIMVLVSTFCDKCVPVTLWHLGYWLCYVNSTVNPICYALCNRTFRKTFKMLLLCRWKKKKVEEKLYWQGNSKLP
M5 ag: CHRM5 agonism in calcium assay. CHO-K1 hM5 cells, Fluo-8 calcium fluorescence; 0% DMSO wells, 100% maximal acetylcholine response. AID 624037. activation, % at 3 µM. 360,000 tested, 0.19% active;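 active means activation above the run's mean over test compounds plus 3 SD, cut at about 23% in these data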;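 further: signal is peak over basal fluorescence ratio across the kinetic read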
M5 PAM: potentiates acetylcholine response at human M5 receptor. CHO-K1 hM5, Fluo-8 calcium, ACh EC20 PAM; 0% = ACh EC20, 100% = ACh EC100. activation, % at 3 µM. 360,000 tested, 0.3% active. AID 624038;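 active means activation above the run cutoff, the mean activation of all test compounds plus 3 SD, cut at about 18% in these data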
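Test system: CHO-K1 hM5 cells / Doses: single-point, 3 µM nominal / Times: Post-acetylcholine fluorescence recording 140 s / Technique: Fluo-8 calcium fluorescence / Measure: Max/basal fluorescence ratio as % of EC20–EC100 ACh window / Benchmarks: low control EC20 acetylcholine (0%), high control EC100 acetylcholine (100%) / Replicates: one well per compound, no replicates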
M4 antag: CHRM4 antagonism in calcium assay | CHO-hM4 cells, ACh EC80, Fluo-8 calcium fluorescence | inhibition, % at 3 µM | 360,000 tested, 0.73% active | AID 624125;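 active means inhibition above its plate's cutoff, the mean inhibition of sample wells plus 3 SD, cut at about 27% in these data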;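 further: 0% = acetylcholine EC80 with DMSO and 100% = DMSO without agonist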
Numbers without * were called inactive. A selection: hits, their analogues and other compounds. The true share with any hit is near 1.9%.

SMILES	CHRM4 PAM	CHRM4 agonist	CHRM5 antagonist	M5 ag	M5 PAM	M4 antag
Cc1ccc2c(CN(C)Cc3ccc(Cl)cc3)cc(=O)oc2c1	-7	-1	5	-3	-4	-3
O=C(Nc1c2c(nn1-c1ccc(Cl)cc1)CS(=O)(=O)C2)c1ccccc1	-2	0	11	-2	-3	4
CNC(=O)C[C@H]1C(=O)N(Cc2ccccc2)C[C@@H]1C	-5	0	8	0	0	6
CCOc1ccc(-c2cc(C(=O)NC3CCCCC3)[nH]n2)c(C)c1	4	1	-1	-1	0	-8
O=C(NCc1ccc(F)cc1)c1cccc2c1C(=O)c1ccc(N3CCC(Cc4ccccc4)CC3)cc1S2(=O)=O	1	1	5	2	5	4
O=C1CC(=C(c2ccccc2)c2ccccc2)C(=O)N1CCN1CCN(c2cccc(Cl)c2)CC1	9	1	-2	-1	-1	17
CCN(CC)c1ccc(/C=C/C(=O)C2C(=O)C=C(C)OC2=O)cc1 (centres undefined)	-21	49*	42*	184*	-28	21
CCOC(=O)/C(CCC[N+](C)(CC)CC)=N\O	-16	1	60*	-8	-18	26
CCN1CCCC1CNC(=O)c1ccc(Sc2ccc(F)cc2)c([N+](=O)[O-])c1 (centres undefined)	-29	3	13	-19	-23	95*
COc1ccc(NC(=O)CCNC(=O)c2ccc([N+](=O)[O-])cc2)cc1S(=O)(=O)N1CCCCC1	22*	0	-2	3	4	-14
CCN(CC)CCOC(=O)C1(c2ccccc2)CCOCC1	0	0	-5	-11	-18	2
O=C(CCC(=O)N1CCN(c2ccc(F)cc2)CC1)c1ccc(Cl)cc1	-5	7	3	1	-5	-8
O=C(NC1CC1)c1ccc(NS(=O)(=O)c2ccc(F)cc2)cc1	-1	1	2	4	-2	-4
CN(C)CC#CCC(O)(c1ccccc1)c1ccccc1	-50	0	24	-19	-31	24
O=C(NCc1cccc(Cl)c1)c1cc(COc2ccc3ncccc3c2)on1	-8	17	22	4	-23	11
CC(C)N(C)Cc1nnnn1CC(=O)NCCc1cccc(C(F)(F)F)c1	-4	0	1	3	22*	-2
CCOC(=O)c1ccc(NC(=S)NCCc2ccccc2F)cc1	-25	27	30*	3	-34	29*
O=C(CSCc1ccc(F)cc1)N1CCN(c2ccc(F)cc2)CC1	-12	3	13	-7	-15	-1
O=C1OC(N2C(=O)CC[C@H]2C(=O)Nc2ccc(Br)cc2F)c2ccccc21 (some centres undefined)	3	3	6	-1	0	-9
COc1cccc(CNC(=O)CCS(=O)(=O)c2ccc3c(c2)oc(=O)n3C)c1	-1	1	-9	1	2	-5
O=C(NCC(c1ccco1)N1CCCC1)c1cccc(NS(=O)(=O)c2ccccc2)c1 (centres undefined)	-18	1	7	-8	-7	74*
CSc1ncccc1C(=O)OCC(=O)NC(C)CCc1ccccc1 (centres undefined)	6	2	1	-1	5	1
Cc1cccc(NC(=O)NNC(=O)c2cc3occc3[nH]2)c1C	-2	1	11	-3	2	9
COc1ccc(C2c3c(ncn(CCCO)c3=N)Oc3ccc4ccccc4c32)cc1 (centres undefined)	-9	19	7	-4	-10	0
CNC(=O)C(=O)Nc1nc(C23CC4CC(CC(C4)C2)C3)cs1	3	1	-9	-4	19*	1
SMILES	CHRM4 PAM	CHRM4 agonist	CHRM5 antagonist	M5 ag	M5 PAM	M4 antag
CCCCn1cc(C(=O)c2cc(Br)ccc2O)cc(C#N)c1=O	2	9	29*	1	-12	15
NS(=O)(=O)c1ccc(NC(=O)C2C3C=CC(C3)C2C(=O)O)cc1 (centres undefined)	10	1	-10	4	18*	-6
COc1cc(Cl)cc2c1Sc1ccccc1/C2=C/CCN(C)C	-14	2	36*	-12	-29	19
CC(O)(C#CCN1CCCC1)c1ccccc1 (centres undefined)	-1	0	18	-7	-13	4
Cc1nc2ccccc2c(=O)n1NC(=O)c1ccccc1Br	11	1	-3	-3	-1	-17
COc1ccc(C(C(=O)NC2CCCCC2)N(CC2CCCO2)C(=O)C2COc3ccccc3O2)cc1OC (centres undefined)	13	1	-16	-3	33*	-12
Cn1c(SCc2cccc(Br)c2)nnc1-c1ccncc1	4	1	-4	-8	9	-4
Nc1[nH]n2c(=O)cc(-c3ccccc3)nc2c1N=Nc1ccc(S(N)(=O)=O)cc1	18	1	13	10	19*	-2
COc1ccc(N2CCN(C(=O)CN3CCN(C(c4ccccc4)c4ccccc4)CC3)CC2)cc1	-15	0	4	-9	-13	28*
CCN(C(=O)CSc1nncs1)c1c(N)n(Cc2ccccc2)c(=O)[nH]c1=O	2	1	-7	-2	29*	-17
Cc1cccc(NC(=S)N(CCN(C)C)Cc2cc3cc(C)ccc3[nH]c2=O)c1	12	2	0	20	8	2
Cc1ccc(NC(=S)c2nc3ccccc3[nH]2)cc1	20	-3	47*	21	0	0
CN(C(=O)c1ccc(NC(=O)Cc2cccc(NC(=O)C3CCN(C(=O)C4CCCC4)CC3)c2)cc1)C1CC1	8	0	-3	0	1	-6
Cc1cc(C)c(NS(=O)(=O)c2ccccc2)c(C)c1NS(=O)(=O)c1ccccc1	1	5	-1	1	-2	-3
Cc1cccc(CN(C(=S)Nc2c(C)cccc2C)c2cccnc2)c1	11	2	-6	-13	18*	-12
